The species entered for series [1] is Cavia porcellus. Description: Compound was tested in vitro for antiaggregation induced by thrombin at 0.625 IU/mL in guinea pig PRP after 2 min. It is filed as functional. Put shortly:
(§1)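 Born method. Citrated (3.8%, 1:10) aortic blood from fasted male guinea pigs under pentobarbital, centrifuged to give platelet-rich plasma. Incubated 10 min at room temperature with compound at 66 μM. Aggregation triggered by ADP, equine tendon collagen or thrombin. Result is % inhibition vs controls, mean of five experiments; thrombin values read at 2 or 4 min.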

A short description of series [2]: (§2) Area under curve was determined for 0-6 hr duration using dihydralazine as reference drug for the peak blood pressure. It is filed as ADME. The arrangement: concentration or dose not given beside the values. In short, it runs like this: (§3)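 SH rats, fasted, given a single oral dose of 12.5 mg/kg in 1% methylcellulose by gavage. Tail-cuff systolic pressure read hourly; area under the curve taken over 0–6 h. Dihydralazine was the reference; relative activity is AUC(dihydralazine)/AUC(compound), and a smaller AUC means higher activity.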

The species entered for series [3] is Cavia porcellus. Description: Compound was tested in vitro for antiaggregation induced by collagen (0.8 ug/mL) in guinea pig PRP. It counts as functional. Put shortly: as §1
The species named for series [4] is Cavia porcellus. The experiment in a line: Compound was tested in vitro for its antiaggregation induced by thrombin at 0.625 IU/mL in guinea pig PRP after 4 min. It is filed as functional. Put shortly: as §1
Series [5] is filed under the species Cavia porcellus. Description: In vitro inhibition of platelet aggregation induced by 0.5 uM ADP (irreversible activity) was determined in guinea pig PRP. It counts as functional. In short, it runs like this: as §1
For series [6], the system named is Rattus norvegicus. The experiment in a line: Compound was evaluated for its antiinflammatory activity in rat by Carrageenan paw edema test; Inactive. It counts as functional, organism-based. Put shortly: (§4)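 Male Sprague-Dawley rats, 130–150 g, fasted 18 h, 8/group. Compound in 1% carboxymethylcellulose by gavage; 1 h later 0.1 mL 1% carrageenin injected into the right hind paw. Paw volume measured by plethysmometer at 0, 1 and 3 h. Inhibition at 3 h vs vehicle controls; ED50 is the dose giving 50% inhibition.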

The species named for series [7] is Rattus norvegicus. The experiment in a line: Dose that lowers blood pressure by 25 mm Hg was determined in spontaneous hypertensive rats (SHR). It counts as functional. Put shortly:
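Conscious SH rats, 150–200 g, fasted 12 h, warmed at 33 °C for 30 min before tail-cuff plethysmography of systolic pressure. Suspension in 1% methylcellulose by gavage at 1.56, 3.125, 6.25, 12.5 and 25 mg/kg, 6 rats/dose, read hourly for 6 h. ED25 is the dose lowering pressure by 25 mmHg at peak, taken from log dose-response curves.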

The species entered for series [8] is Cavia porcellus. The experiment in a line: Compound was tested in vitro for antiaggregation induced by 0.5 uM ADP in guinea pig PRP. It is filed as functional. In short, it runs like this:
as §1

For the next series, the species on record is Mus musculus. The experiment in a line: In vitro antithrombotic activity in mouse. It is filed as functional. The following applies: in the assay text read “In vivo” for “In vitro”. In short, it runs like this:
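Male Swiss mice, 20–30 g, 10/group. Oral dose in 1% hydroxymethylcellulose, equimolar to ASA 20 mg/kg. At 1 h, iv tail injection of collagen (200 μg/mL) plus adrenaline (200 μM), 10 mL/kg, after warming at 27 °C. Death or hind-limb paralysis over 15 min counted; % protection = (Nc−Nt)/Nc×100.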

Series [9] is filed under the species Rattus norvegicus. Description: (§5) relative activity with respect to the dihydralazine was determined. It is filed as functional. Put shortly:
as §3

The nature of series [10]: Compound was tested for its lethality in vivo in mouse. It counts as ADME, organism-based.
Series [11] is filed under the species Rattus norvegicus. Description: Compound was tested for antihypertensive activity in normotensive rats and the dose that lowered by 25 mmHg of the blood pressure was determined. It counts as functional. In short, it runs like this: (§6)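 Unanesthetized male Sprague-Dawley rats, 150–200 g, fasted 12 h, warmed at 33 °C for 30 min. Oral dosing at 6.25, 12.5 and 25 mg/kg; dihydralazine 0.78–6.25 mg/kg po. Tail-cuff systolic pressure read hourly for 6 h, 6 rats/dose. ED25 is the dose lowering pressure by 25 mmHg at peak, taken from log dose-response curves.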

Series [12] in a line: as §5. It is filed as functional. Put shortly:
as §3

The species entered for series [13] is Rattus norvegicus. The series is described as §2. It is filed as functional, organism-based. Put shortly: as §3
Series [14] deals with Rattus norvegicus. Description: Compound was evaluated for its antiinflammatory activity in rat by Carrageenan paw edema test. It is filed as functional. In short, it runs like this: as §4
Background: The carrageenan paw model is a standard test of acute inflammation.

The species named for series [15] is Rattus norvegicus. The experiment in a line: Compound was evaluated for its antiulcer activity in rat. It is filed as functional. Put shortly: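 Male Sprague-Dawley rats, 180–250 g, 8/group, fasted 24 h with water. Compound by gavage right after indomethacin 15 mg/kg ip. Stomachs examined 5 h later under a 10× microscope; lesion number and severity scored on an arbitrary scale. ED50 is the dose reducing lesions by 50%.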

The species named for series [16] is Rattus norvegicus. The experiment in a line: (§7) Relative activity with respect to the dihydralazine was determined. It counts as functional. In short, it runs like this:
as §3

The species named for series [17] is Cavia porcellus. The experiment in a line: Compound was tested in vitro for antiaggregation induced by thrombin at 0.625 IU/mL in guinea pig PRP after 4 min. It counts as functional. Put shortly:
as §1

Series [18] can be described thus: as §7. It counts as functional. In short, it runs like this:
as §3

Series [19] is filed under the species Rattus norvegicus. Description: Antihypertensive activity in normotensive rats. It counts as functional. Put shortly:
as §6

The source made the active and inactive calls. The rule behind the calls is not given here.

For `CC(=O)Nc1ccc2c(c1)CC1CC(=O)N(C)N=C21` (stereo not drawn), the Activity turned out to be 5 in the series listed under Cavia porcellus [1]; 40 in the series filed under Cavia porcellus [3]; 37 in the series listed under Cavia porcellus [4]; 23 in the series listed under Cavia porcellus [5]; 4 in the series listed under Cavia porcellus [8]; 50 in the series listed under Mus musculus. Besides, in the series listed under Rattus norvegicus [9], the Activity was determined as 0.6. Moreover, in series [2], the AUC units was 31960. For the same compound, the ED50 entry in the series with Rattus norvegicus [6] is “inactive”. Also, the ED25 in the series filed under Rattus norvegicus [7] worked out at 15 mg/kg. In series [10], this compound came in with an LD50 of 1000 mg/kg.

Consider `N/N=c1\[nH][nH]/c(=N\N)c2ccccc12` [DIHYDRALAZINE], for which the ED25 in the series listed under Rattus norvegicus [11] was determined as 3.12 mg/kg; in the series filed under Rattus norvegicus [7] it was 0.72 mg/kg. For the same compound, the Activity in series [12] was found to be 1. In the series listed under Rattus norvegicus [13], this compound returned an AUC units of 17900.

For `Nc1ccc2c(c1)CC1CC(=O)NN=C21` (stereo not drawn), the Activity in the series listed under Cavia porcellus [1] worked out at 44; in the series filed under Cavia porcellus [3], 58; in the series filed under Rattus norvegicus [16] it was 0.74; in the series listed under Cavia porcellus [17], 34; in the series listed under Cavia porcellus [5] it was 66; in the series listed under Cavia porcellus [8] it was 31. For the same compound, the Activity in the series filed under Mus musculus worked out at 87. Moreover, the AUC units in series [2] is given as 24350. Moreover, the results for the ED50 in the series on Rattus norvegicus [14] and in the series listed under Rattus norvegicus [15] were 40.8 mg/kg and 100 mg/kg, respectively. Moreover, in the series filed under Rattus norvegicus [7], the ED25 stood at 2.6 mg/kg. In addition, in [10], the LD50 is 308 mg/kg.

In the case of `CN1N=C2c3ccc(N)cc3CC2CC1=O` (stereo not drawn), the Activity in the series filed under Cavia porcellus [1] amounted to 36; in the series listed under Cavia porcellus [3], 26; in the series filed under Rattus norvegicus [16], 0.49; in the series filed under Cavia porcellus [17], 37; in the series filed under Cavia porcellus [5], 33; in the series listed under Cavia porcellus [8], 7. In the series filed under Mus musculus, this compound showed an Activity of 58. In [2], this compound gave an AUC units of 36740. The ED50 result with Rattus norvegicus [6] is “inactive”. The ED25 in the series filed under Rattus norvegicus [7] worked out at 15.5 mg/kg. In addition, the LD50 in [10] came to 750 mg/kg.

For the compound `CC(Cl)C(=O)Nc1ccc2c(c1)CC1CC(=O)NN=C21` (stereo not drawn), the Activity in the series listed under Cavia porcellus [1] worked out at 84; in the series listed under Cavia porcellus [3] it was 60; in series [18], 0.66; in the series listed under Cavia porcellus [17] it was 83; in the series filed under Cavia porcellus [5], 40; in the series listed under Cavia porcellus [8], 48. Besides, the Activity in the series filed under Mus musculus was found to be 62. The compound also yielded an AUC units in series [2] of 27140. The values for the ED50 in the series with Rattus norvegicus [14] and in the series listed under Rattus norvegicus [15] were 155 mg/kg and 0.3 mg/kg, respectively. The compound further yielded an ED25 in the series filed under Rattus norvegicus [7] of 10 mg/kg. This compound had an LD50 in series [10] of 1000 mg/kg.

As to `CC(=O)Nc1ccc2c(c1)CC1CC(=O)NN=C21` (stereo not drawn), the Activity in the series filed under Cavia porcellus [1] came to 95; in the series listed under Cavia porcellus [3] it was 73; in the series listed under Rattus norvegicus [16], 1.02; in the series filed under Cavia porcellus [17], 100; in the series filed under Cavia porcellus [5], 81; in the series filed under Cavia porcellus [8], 45. Further, the Activity in the series listed under Mus musculus is listed as 100. Moreover, the AUC units in series [2] was 17560. Besides, the ED50 with Rattus norvegicus [14] came out at 160 mg/kg; in the series listed under Rattus norvegicus [15], 0.3 mg/kg. Besides, the values for the ED25 in the series listed under Rattus norvegicus [19] and in the series filed under Rattus norvegicus [7] were 25 mg/kg and 2.6 mg/kg, respectively. In [10], the LD50 was 1000 mg/kg.

One may read the ED50 as the dose that gives a 50% effect, or the effect in half of the subjects. In general, LD50 refers to the dose expected to kill half of the subjects tested.

The record behind these values is ChEMBL document CHEMBL1123264, “Conformationally restricted congeners of hypotensive and platelet aggregation inhibitors: 6-aryl-5-methyl-4,5-dihydro-3(2H)-pyridazinones derived from 5H-indeno[1,2-c]pyridazine” (J Med Chem, 1986).
